This note sets out measurements from ChEMBL document CHEMBL2380302, “Synthesis of 3-O-propargylated betulinic acid and its 1,2,3-triazoles as potential apoptotic agents” (Eur J Med Chem, 2013).

The structures appear in SMILES notation. The source made the active and inactive calls. The rule behind the calls is not given here.

For test [1], the system named is HL-60. Description: Induction of apoptosis in human HL60 cells assessed as DNA ladder formation at 5 uM after 6 hrs by DNA agarose gel electrophoresis. The test is classed as functional, cell-based. The essentials: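 HL-60 cells (2 × 10⁶/well/2 mL) were treated at 5 µM for 6 h, then pelleted and washed in PBS. DNA was extracted with phenol:chloroform:isoamyl alcohol and ethanol-precipitated. It was run on 1% agarose in TAE at 80 V for 1.5 h.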

In test [2] the test system is SF-295. Description: Cytotoxicity against human SF295 cells at 20 uM after 48 hrs by SRB assay. The test is classed as functional. To be noted: SF-295, 48 h, read-out: GI. A digest of the protocol:
(§1)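 Cells grown in RPMI-1640/MEM with 10% FCS and penicillin/streptomycin at 37 °C in 5% CO2. They adhered overnight in 96-well plates and were exposed to compound for 48 h. Cells were then fixed with ice-cold 50% TCA for 60 min and stained with 0.4% SRB in 1% acetic acid for 30 min. Dye was solubilised in 10 mM Tris base and OD read at 570 nm (reference 620 nm).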

The test system of test [3] is HCT-15. Description: Cytotoxicity against human HCT15 cells at 20 uM after 48 hrs by SRB assay. The test is classed as functional. To be noted: HCT-15, 48 h, read-out: GI. The essentials:
as §1
Background: The SRB assay estimates cell density from bound dye.

Test [4] relates to A549. Description: Cytotoxicity against human A549 cells at 20 uM after 48 hrs by SRB assay. The test is classed as functional. To be noted: A549, 48 h, read-out: GI. A digest of the protocol: as §1
Test [5] deals with PC-3. Description: Cytotoxicity against human PC3 cells at 20 uM after 48 hrs by SRB assay. The test is classed as functional. To be noted: PC-3, 48 h, read-out: GI. A digest of the protocol:
as §1

Test [6] concerns DU-145. Description: Cytotoxicity against human DU145 cells at 20 uM after 48 hrs by SRB assay. The test is classed as functional. Particulars: DU-145, 48 h, read-out: GI. The essentials: as §1
Test [7] deals with THP-1. Kind of test: Cytotoxicity against human THP1 cells at 20 uM after 48 hrs by SRB assay. The test is classed as functional. Particulars: THP-1, 48 h, read-out: GI. The essentials: as §1
In test [8] the test system is HL-60. Kind of test: Cytotoxicity against human HL60 cells at 20 uM after 48 hrs by SRB assay. The test is classed as functional. To be noted: HL-60, 48 h, read-out: GI. The essentials:
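HL-60 suspension cells in RPMI-1640/MEM with 10% FCS at 37 °C in 5% CO2 were plated in 96 wells and exposed to compound for 48 h. Cells were fixed with 80% TCA and pelleted at 1500 rpm for 15 min. Staining used 0.4% SRB in 1% acetic acid for 30 min; dye was dissolved in 10 mM Tris base and OD read at 570/620 nm.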

Turning to `CC[C@@]1(O)C(=O)OCc2c1cc1n(c2=O)Cc2cc3ccccc3nc2-1`, the result in test [1] was Active.
Consider `O=c1[nH]cc(F)c(=O)[nH]1` [FLUOROURACIL], for which the inhibition of growth at 20 µM in test [2] was determined as 73%; in test [3], 72%; in test [4], 75%; in test [5], 64%; in test [6], 72%; in test [7] it was 83%. The inhibition of growth at 20 µM in test [8] turned out to be 89%.
